Experimental data published in ChEMBL document CHEMBL4339227, “Stereoselective Synthesis of C-2 Alkylated Trihydroxypiperidines: Novel Pharmacological Chaperones for Gaucher Disease” (ACS Med Chem Lett, 2019).
The source made the active and inactive calls. The calls are words filed in the database; no cut-off is given here.

Tests used:
Homo sapiens [1] = species: Homo sapiens; assay: Inhibition of GCase in human leukocytes extracts at 1 mM using 4-methylumbelliferyl-beta-D-glucoside substrate incubated for 1 hr by spectrophotometry relative to untreated control; format: cell-based
Summary of the method: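 Human leukocyte homogenates were used as the GCase source. Enzyme activity was measured with the test compound at 1 mM, and the result was expressed as percent inhibition.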

[2] = Inhibition of GCase in human leukocytes extracts using 4-methylumbelliferyl-beta-D-glucoside substrate incubated for 1 hr by spectrophotometry; format: cell-based
Summary of the method: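 Human leukocyte homogenates were used as the GCase source. IC50 was derived from GCase activity measured across a range of inhibitor concentrations.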

Homo sapiens [3] = species: Homo sapiens; assay: Chaperone activity at GCase N370/RecNcil mutant in human fibroblasts derived from Gaucher patient assessed as increase in GCase activity at 1 uM incubated for 4 days using 4-methylumbelliferyl-beta-D-glucoside substrate by spectrophotometry relative to untreated control
Homo sapiens [4] = species: Homo sapiens; assay: Chaperone activity at GCase N370/RecNcil mutant in human fibroblasts derived from Gaucher patient assessed as increase in GCase activity at 50 nM incubated for 4 days using 4-methylumbelliferyl-beta-D-glucoside substrate by spectrophotometry relative to untreated control
Homo sapiens [5] = species: Homo sapiens; assay: Chaperone activity at GCase N370/RecNcil mutant in human fibroblasts derived from Gaucher patient assessed as increase in GCase activity at 10 nM incubated for 4 days using 4-methylumbelliferyl-beta-D-glucoside substrate by spectrophotometry relative to untreated control
[6] = Competitive inhibition of GCase in human leukocytes extracts using 4-methylumbelliferyl-beta-D-glucoside substrate incubated for 1 hr by spectrophotometry; format: cell-based
Homo sapiens [7] = species: Homo sapiens; assay: Chaperone activity at GCase N370/RecNcil mutant in human fibroblasts derived from Gaucher patient assessed as increase in GCase activity at 10 uM incubated for 4 days using 4-methylumbelliferyl-beta-D-glucoside substrate by spectrophotometry relative to untreated control
Homo sapiens [8] = species: Homo sapiens; assay: Chaperone activity at GCase N370/RecNcil mutant in human fibroblasts derived from Gaucher patient assessed as increase in GCase activity at 50 uM incubated for 4 days using 4-methylumbelliferyl-beta-D-glucoside substrate by spectrophotometry relative to untreated control
Homo sapiens [9] = species: Homo sapiens; assay: Chaperone activity at GCase L444P GBA gene mutant mutant in human fibroblasts derived from Gaucher patient assessed as increase in GCase activity at 100 uM incubated for 4 days using 4-methylumbelliferyl-beta-D-glucoside substrate by spectrophotometry relative to untreated control
Homo sapiens [10] = species: Homo sapiens; assay: Chaperone activity at GCase N370/RecNcil mutant in human fibroblasts derived from Gaucher patient assessed as increase in GCase activity at 100 uM relative to untreated control
Homo sapiens [11] = species: Homo sapiens; assay: Chaperone activity at GCase N370/RecNcil mutant in human fibroblasts derived from Gaucher patient assessed as increase in GCase activity at 100 uM incubated for 4 days using 4-methylumbelliferyl-beta-D-glucoside substrate by spectrophotometry relative to untreated control
Homo sapiens [12] = species: Homo sapiens; assay: Chaperone activity at GCase N370/RecNcil mutant in human fibroblasts derived from Gaucher patient assessed as increase in GCase activity incubated for 4 days using 4-methylumbelliferyl-beta-D-glucoside substrate by spectrophotometry relative to untreated control

| inhibition (Homo sapiens [1]) [%] | IC50 [2] [µM] | Structure (SMILES) | also measured |
| --- | --- | --- | --- |
| 91 | 23.3 | CCCCCCCCCCCC[C@@H]1NC[C@@H](O)[C@@H](O)[C@@H]1O | fold change (FC) (Homo sapiens [3]): 1.4 |
| 96 | 100 | CCCCCCCCCCC[C@@H]1NC[C@@H](O)[C@@H](O)[C@@H]1O | fold change (FC) (Homo sapiens [4]): 1.3 |
| 80 | 93.5 | CCCCCCCC[C@@H]1NC[C@@H](O)[C@@H](O)[C@@H]1O | fold change (FC) (Homo sapiens [5]): 1.3 |
| 50 | > 1000 | CCCCCCCC[C@H]1[C@@H](O)[C@H](O)[C@H](O)CN1C |  |
| 100 | 7 | CCCCCCCCCCC[C@H]1NC[C@@H](O)[C@@H](O)[C@@H]1O | fold change (FC) (Homo sapiens [4]): 1.2 |
| 88 | 160 | CCCCCCCCCCCCC[C@@H]1NC[C@@H](O)[C@@H](O)[C@@H]1O | Activity (Homo sapiens [12]): inactive |

Further lines, the compound ahead of its results:

| Structure (SMILES) | inhibition (Homo sapiens [1]) [%] | IC50 [2] [µM] | also measured |
| --- | --- | --- | --- |
| CCCCCCCC[C@H]1NC[C@@H](O)[C@@H](O)[C@@H]1O | 100 | 29.3 | Ki [6]: 18.5 µM; fold change (FC) (Homo sapiens [5]): 1.4; fold change (FC) (Homo sapiens [7]): 1.6; fold change (FC) (Homo sapiens [8]): 1.9; fold change (FC) (Homo sapiens [9]): 1.8 |
| CCCCCCCCN1C[C@@H](O)C(O)[C@H](O)C1 | 98 | 30 | fold change (FC) (Homo sapiens [10]): 1.25; fold change (FC) (Homo sapiens [11]): 1.26 |
| CCCCCCCCCCCC[C@H]1NC[C@@H](O)[C@@H](O)[C@@H]1O | 95 | 1.5 | Ki [6]: 3.6 µM; fold change (FC) (Homo sapiens [3]): 1.4 |
| CCCCCCCCCCCCC[C@H]1NC[C@@H](O)[C@@H](O)[C@@H]1O | 98 | 9 |  |
